Test results from paper PMC5352491 (ACS chemical neuroscience, 2016).
“Also recorded” adds a separate entry of the source. Like-named read-outs stand apart in the source and are kept apart here.

How the values were obtained:
human μ-OR [1] = target: T1, human μ-OR (Homo sapiens, UniProt P35372); experiment: cell-based; conditions: HEK-293T, read-out: β-arrestin-2 Emax (%)
Target sequence in this assay (P35372 whole entry): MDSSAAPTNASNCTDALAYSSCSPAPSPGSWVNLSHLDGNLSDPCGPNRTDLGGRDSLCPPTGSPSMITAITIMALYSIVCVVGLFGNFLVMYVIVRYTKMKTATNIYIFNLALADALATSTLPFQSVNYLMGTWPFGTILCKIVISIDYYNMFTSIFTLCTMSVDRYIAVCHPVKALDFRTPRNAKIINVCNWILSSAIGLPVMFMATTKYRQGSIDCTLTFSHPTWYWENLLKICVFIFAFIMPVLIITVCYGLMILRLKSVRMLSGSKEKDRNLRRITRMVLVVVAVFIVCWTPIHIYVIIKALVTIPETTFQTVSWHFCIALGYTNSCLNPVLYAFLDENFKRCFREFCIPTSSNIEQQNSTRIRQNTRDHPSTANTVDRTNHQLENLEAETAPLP
Target sequence in this assay (P32121 whole entry partner): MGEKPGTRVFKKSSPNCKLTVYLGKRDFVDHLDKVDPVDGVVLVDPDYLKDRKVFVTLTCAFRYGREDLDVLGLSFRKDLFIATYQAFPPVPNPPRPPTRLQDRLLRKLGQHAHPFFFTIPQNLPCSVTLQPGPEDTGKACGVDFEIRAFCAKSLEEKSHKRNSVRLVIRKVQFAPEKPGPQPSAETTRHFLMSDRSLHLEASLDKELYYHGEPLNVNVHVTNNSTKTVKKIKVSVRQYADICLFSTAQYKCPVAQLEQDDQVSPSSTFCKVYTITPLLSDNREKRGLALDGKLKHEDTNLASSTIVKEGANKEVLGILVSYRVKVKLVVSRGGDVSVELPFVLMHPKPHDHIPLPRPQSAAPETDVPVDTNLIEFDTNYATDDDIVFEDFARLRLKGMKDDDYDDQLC

human μ-OR [2] = target: T1, human μ-OR; experiment: cell-based; conditions: HEK-293T, read-out: Gi Emax(%)
Target sequence in this assay (P35372 whole entry): as the sequence (P35372 whole entry) above

κ-OR = κ-OR (Homo sapiens, UniProt P41145); experiment: κ-OR agonist/antagonist screen; assay type: cell-based; conditions: up to 50.0 μM
[3] = target: human δ opioid receptor (δ-OR) (Homo sapiens, UniProt P41143); experiment: calcium mobilization assay, δ-OR agonist activity; assay type: cell-based; conditions: for activity at δ-OR (agonist or antagonist): up to 50.0 μM; for δ-OR agonist activity in HTS of extract / LC-MS fractions: approximately 20.0 μg/mL, DPDPE control 100 nM
[4] = target: human μ opioid receptor (μ-OR) (Homo sapiens, UniProt P35372); experiment: cell-based; assay type: cell-based
μ-OR [5] = experiment: biotin protection endocytosis assay; assay type: cell-based; conditions: 10 μM each, 30 min
HEK 293T cells = experiment: toxicity seen in the β-arrestin-2 recruitment assay; assay type: cell-based; conditions: cells of the β-arrestin-2 dose-response
μ-OR [6] = experiment: fluorescent endocytosis assay; assay type: cell-based; conditions: 30 min; DAMGO 1 μM, others 10 μM
WT C57BL/6 mice [7] = experiment: forced swim test, wild type mice; assay type: in vivo; conditions: 40 mg/kg ip; for antidepressant-like activity in forced swim test: p = 0.003 vs saline, 40 mg/kg
How it was run: (§1)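 Male C57BL/6 mice (wild type or δ-OR knockout littermates, 8–10 weeks, 9 per group) on a 12-h reversed light/dark cycle, tested in the dark phase after 2 h room habituation. Given saline vehicle or test compound (40 mg/kg ip), then placed in a water cylinder (30 cm diameter, 22–24 cm deep, 36.0 ± 0.2 °C) for 6 min. Video recorded; seconds immobile scored.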

δ-KO C57BL/6 mice [8] = conditions: mouse, in vivo, ip, 40 mg/kg
WT C57BL/6 mice [9] = conditions: mouse, in vivo, ip, 40 mg/kg
WT C57BL/6 mice [10] = conditions: unknown target; cited from earlier work
δ-KO C57BL/6 mice [11] = experiment: forced swim test, δ-OR knockout mice; assay type: in vivo; conditions: 40 mg/kg ip, p = 0.20 vs saline
How it was run: as §1

Sequence of human μ opioid receptor (μ-OR) (P35372 whole entry): as above
Sequence of human δ opioid receptor (δ-OR) (P41143 whole entry): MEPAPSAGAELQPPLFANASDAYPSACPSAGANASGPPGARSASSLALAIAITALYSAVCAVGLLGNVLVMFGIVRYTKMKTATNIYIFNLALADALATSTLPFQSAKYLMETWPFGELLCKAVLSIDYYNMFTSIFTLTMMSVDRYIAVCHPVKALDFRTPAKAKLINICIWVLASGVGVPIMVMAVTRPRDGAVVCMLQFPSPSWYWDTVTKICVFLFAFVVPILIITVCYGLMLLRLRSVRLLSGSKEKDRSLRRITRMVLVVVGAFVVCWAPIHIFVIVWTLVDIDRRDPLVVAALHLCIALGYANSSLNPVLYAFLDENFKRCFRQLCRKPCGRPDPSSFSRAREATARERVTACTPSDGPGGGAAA
Sequence of κ-OR (P41145 whole entry): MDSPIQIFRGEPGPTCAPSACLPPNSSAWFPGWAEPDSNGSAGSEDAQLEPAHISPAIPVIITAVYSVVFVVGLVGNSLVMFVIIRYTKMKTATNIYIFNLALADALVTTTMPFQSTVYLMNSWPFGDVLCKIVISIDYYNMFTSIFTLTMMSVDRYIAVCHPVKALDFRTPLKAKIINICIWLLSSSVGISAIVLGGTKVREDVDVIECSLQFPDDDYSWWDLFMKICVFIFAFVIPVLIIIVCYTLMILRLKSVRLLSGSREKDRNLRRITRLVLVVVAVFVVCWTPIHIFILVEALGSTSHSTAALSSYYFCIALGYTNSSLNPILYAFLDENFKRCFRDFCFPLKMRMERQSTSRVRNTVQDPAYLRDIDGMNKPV

O=C1c2ccccc2-[n+]2ccc3c([nH]c4ccccc43)c21 [fascaplysin (17), fascaplysin]
Emax (human μ-OR [1]): 78% | Emax (human μ-OR [2]): 111% | activity at κ-OR (agonist or antagonist) (κ-OR): no significant agonist or antagonist activity | activity at δ-OR (agonist or antagonist) [3]: no significant agonist or antagonist activity | EC50 [4]: 6.3 ± 0.2 µM | Emax ([4]; read-out: Emax at the μ-OR): 100% | μ-OR endocytosis, biotin protection assay (μ-OR [5]): promoted substantial endocytosis; also recorded: promoted μ-OR endocytosis | toxic concentration (HEK 293T cells): higher than 50 μM | μ-OR endocytosis by immunofluorescence (μ-OR [6]): promoted substantial endocytosis; also recorded: promoted μ-OR endocytosis

O=C1c2ccccc2-[n+]2ccc3c([nH]c4cc(Br)ccc43)c21 [10 bromofascaplysin (18), 10 bromofascaplysin]
EC50 ([4]; read-out: EC50 μ-OR): 4.2 ± 3.7 µM

CNc1c2c(c3nc4ccccc4c4c3c1N=C4)NCCC2=O [plakinidine A (19), plakinidine A]
activity at δ-OR (agonist or antagonist) [3]: not active | activity at μ-OR (agonist or antagonist) [4]: not active

CC(C)c1c2c(c3nc4ccccc4c4c3c1N=C4)NCCC2=O [plakinidine B (20), plakinidine B]
activity at δ-OR (agonist or antagonist) [3]: not active | activity at μ-OR (agonist or antagonist) [4]: not active

C[C@@H](NC(=O)[C@@H](N)Cc1ccc(O)cc1)C(=O)NCC(=O)N(C)[C@@H](Cc1ccccc1)C(=O)NCCO [DAMGO (6), DAMGO]
μ-OR endocytosis, biotin protection assay (μ-OR [5]): promoted significant endocytosis | μ-OR endocytosis, biotin protection assay (μ-OR [5]; listed as DAMGO): promoted μ-OR endocytosis | μ-OR endocytosis by immunofluorescence (μ-OR [6]): also promoted endocytosis; also recorded: promoted μ-OR endocytosis

CCC(=O)C(CC(C)N(C)C)(c1ccccc1)c1ccccc1 (centres unmarked) [methadone (S6), methadone]
μ-OR endocytosis, biotin protection assay (μ-OR [5]): promoted significant endocytosis; also recorded: promoted μ-OR endocytosis | μ-OR endocytosis by immunofluorescence (μ-OR [6]): also promoted endocytosis; also recorded: promoted μ-OR endocytosis

COc1cc2ccnc3c2c(c1OC)NC=C3 [aaptamine (10), aaptamine]
antidepressant-like activity in forced swim test (WT C57BL/6 mice [7]; listed as Aaptamine): showed antidepressant-like activity in WT | antidepressant-like activity in forced swim test (WT C57BL/6 mice [7]; listed as aaptamine): showed antidepressant-like activity | time immobile in forced swim test (average) (WT C57BL/6 mice [7]; saline ~30 s): ~ 10 s | effect on general locomotion (δ-KO C57BL/6 mice [8]): no effect on general locomotion | effect on general locomotion (WT C57BL/6 mice [9]): no effect on general locomotion | effect on immobility time in forced swim test (WT C57BL/6 mice [10]): significant effect on the immobility time | EC50 [3]: 5.1 ± 0.2 µM | EC50 [4]: 10.1 ± 1.4 µM | effect in forced swim test (δ-KO C57BL/6 mice [11]; listed as Aaptamine): antidepressant-like activity in WT but not δ-KO mice | effect in forced swim test (δ-KO C57BL/6 mice [11]; listed as aaptamine): no effect

COc1cc2ccnc3c2c(c1O)NC=C3 [9-demethyl aaptamine (11), 9-demethyl aaptamine]
δ-OR agonist activity in HTS of extract / LC-MS fractions [3]: measurable δ-OR agonist activity | μ-OR agonist activity in HTS of extract / LC-MS fractions [4]: very weak partial agonism | EC50 ([4]; read-out: EC50 μ-OR): 6.03 ± 1.2 µM

COC1=Cc2ccnc3ccnc(c23)C1=O [demethyl (oxy) –aaptamine (12), demethyl (oxy) –aaptamine]
δ-OR agonist activity in HTS of extract / LC-MS fractions [3]: measurable δ-OR agonist activity | μ-OR agonist activity in HTS of extract / LC-MS fractions [4]: very weak partial agonism | EC50 ([4]; read-out: EC50 μ-OR): 4.1 ± 1.2 µM

mitragynine [mitragynine (21)]
μ-OR endocytosis by immunofluorescence (μ-OR [6]): did not promote receptor endocytosis

CN1CC[C@]23c4c5ccc(O)c4O[C@H]2[C@@H](O)C=C[C@H]3[C@H]1C5 [morphine (1), morphine]
μ-OR endocytosis, biotin protection assay (μ-OR [5]): induced no significant endocytosis | μ-OR endocytosis by immunofluorescence (μ-OR [6]): did not promote significant endocytosis
